Data from ChEMBL document CHEMBL5705894, “SB1518, a novel macrocyclic pyrimidine-based JAK2 inhibitor for the treatment of myeloid and lymphoid malignancies” (Leukemia, 2011).
Calls of active or inactive are those of the source. The rule behind the calls is not given here.

Tests used:
[1] = test system: Tyrosine-protein kinase JAK2 (Homo sapiens), O60674 [V617F]; conditions: HEL 92.1.7, dose 1000.0 nM, time 3.0 hrs
[2] = AUC (0 to infinity) in athymic BALB/c nude mouse xenografted with mouse BaF3 cells at 150 mg/kg, po administered for 24 hrs by HPLC analysis; format: ADME, organism-based; conditions: in vivo
[3] = Toxicity in athymic BALB/c nude mouse xenografted with mouse Ba/F3 cells harboring JAK2 V617F mutant assessed as platelet count at 150 mg/kg, po administered for 12 days by ScilVET abc hematology analyzer method; format: organism-based, BaF3; conditions: in vivo, 288 h, time 12 day
Outline: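 Engraftment model: BALB/c nude mice were given 2 × 10^6 Ba/F3-JAK2V617F cells i.v. by tail vein. Once-daily oral gavage (10 ml/kg) of 50 or 150 mg/kg began on day 4 after inoculation, with 10 mice per group and four naive mice as baseline. Blood counts were taken on a veterinary hematology analyzer.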

[4] = test system: BaF3; assay: Cytotoxicity against mouse BaF3 cells expressing JAK2 V617F mutant xenografted in athymic BALB/c nude mouse assessed as inhibition of cell viability administered for 24 hrs by CellTiterGlo assay; format: toxicity, cell-based; conditions: in vivo, po, 150 mg/kg
[5] = Toxicity in athymic BALB/c nude mouse xenografted with mouse Ba/F3 cells harboring JAK2 V617F mutant assessed as hematocrit count at 150 mg/kg, po administered for 12 days by ScilVET abc hematology analyzer method; format: organism-based, BaF3; conditions: in vivo, 288 h, time 12 day
Outline: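 BALB/c nude mice were injected in the tail vein with 2 × 10^6 Ba/F3-JAK2V617F cells in serum-free medium. Oral dosing at 50 or 150 mg/kg once daily began on day 4, with 10 mice per group and 4 naive baseline mice. Blood counts were taken on a hematology analyzer.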

[6] = Cytotoxicity against human Erythroid progenitor cells assessed as inhibition of colony growth formation; format: toxicity, cell-based, Erythroid progenitor cell
Outline: (§1)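 PBMCs from PV patients, 2–8 × 10^5 per plate, were plated in minimal methylcellulose medium with graded drug concentrations or DMSO, in triplicate. After 14 days, erythroid (BFU-E, CFU-E) and myeloid (CFU-M, CFU-GM) colonies were counted.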

[7] = Cytotoxicity against human EPC cells derived from healthy volunteers assessed as inhibition of cell viability incubated for 48 hrs by CellTiterGlo assay; format: toxicity, cell-based
Outline: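 Erythroid progenitors expanded from PBMCs of PV patients or normal volunteers using a 2-step protocol. On day 12 of expansion, cells were exposed to compound for 48 h and viability was read by CellTiter-Glo. Day-12 cells were phenotyped by CD71/CD235A flow staining.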

[8] = Induction of apoptosis in human EPC cells derived from healthy volunteers assessed as activation of caspase-3/7 level incubated for 16 hrs; format: toxicity, cell-based
[9] = Toxicity in athymic BALB/c nude mouse xenografted with mouse Ba/F3 cells harboring JAK2 V617F mutant assessed as weight loss at 150 mg/kg, po administered for 12 days; format: organism-based, BaF3; conditions: in vivo, 288 h, time 12 day
Outline: (§2)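 Ba/F3-JAK2V617F cells (2 × 10^6 in serum-free medium) were injected into the tail vein of BALB/c nude mice. From day 4 after inoculation, mice got SB1518 by oral gavage (10 ml/kg) at 50 or 150 mg/kg once daily. Groups held 10 mice, and four naive mice gave baseline values.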

[10] = Toxicity in SCID Beige mouse xenografted with human SET2 cells assessed as increase in body weight at 150 mg/kg, po administered for 18 days relative to control; format: organism-based; conditions: in vivo, 432 h, time 18 day
[11] = Toxicity in athymic BALB/c nude mouse xenografted with mouse Ba/F3 cells harboring JAK2 V617F mutant assessed as liver weight at 150 mg/kg, po administered for 12 days relative to control; format: organism-based, BaF3; conditions: in vivo, 288 h, time 12 day
Outline: as §2

[12] = Induction of apoptosis in human EPC cells derived from polycythemia vera patients assessed as activation of caspase-3/7 level incubated for 16 hrs; format: toxicity, cell-based; conditions: human, epc, time 16 hrs
[13] = Toxicity in athymic BALB/c nude mouse xenografted with mouse Ba/F3 cells harboring JAK2 V617F mutant assessed as spleen weight at 150 mg/kg, po administered for 13 days relative to control; conditions: in vivo, 312 h
[14] = Toxicity in SCID Beige mouse xenografted with human SET2 cells assessed as decrease in body weight at 75 mg/kg, po administered for 18 days relative to control; format: organism-based; design: scale not given: the % may be the effect or the level left; conditions: in vivo, 432 h, time 18 day
[15] = Toxicity in SCID Beige mouse xenografted with human SET2 cells assessed as platelet count at 150 mg/kg, po administered for 18 days by ScilVET abc hematology analyzer method; format: organism-based; conditions: in vivo, 432 h, time 18 day
[16] = Toxicity in SCID Beige mouse xenografted with human SET2 cells assessed as leukopenia at 150 mg/kg, po administered for 18 days by ScilVET abc hematology analyzer method; format: organism-based; conditions: in vivo, 432 h, time 18 day
[17] = Toxicity in SCID Beige mouse xenografted with human SET2 cells assessed as hematocrit count at 150 mg/kg, po administered for 18 days by ScilVET abc hematology analyzer method; format: organism-based; conditions: in vivo, 432 h, time 18 day
[18] = Cytotoxicity against human Myeloid progenitor cells assessed as inhibition of colony growth formation; format: toxicity, cell-based, Myeloid progenitor cell
Outline: as §1

Tyrosine-protein kinase JAK2 (Homo sapiens), O60674 [V617F], sequence (O60674 whole entry V617F): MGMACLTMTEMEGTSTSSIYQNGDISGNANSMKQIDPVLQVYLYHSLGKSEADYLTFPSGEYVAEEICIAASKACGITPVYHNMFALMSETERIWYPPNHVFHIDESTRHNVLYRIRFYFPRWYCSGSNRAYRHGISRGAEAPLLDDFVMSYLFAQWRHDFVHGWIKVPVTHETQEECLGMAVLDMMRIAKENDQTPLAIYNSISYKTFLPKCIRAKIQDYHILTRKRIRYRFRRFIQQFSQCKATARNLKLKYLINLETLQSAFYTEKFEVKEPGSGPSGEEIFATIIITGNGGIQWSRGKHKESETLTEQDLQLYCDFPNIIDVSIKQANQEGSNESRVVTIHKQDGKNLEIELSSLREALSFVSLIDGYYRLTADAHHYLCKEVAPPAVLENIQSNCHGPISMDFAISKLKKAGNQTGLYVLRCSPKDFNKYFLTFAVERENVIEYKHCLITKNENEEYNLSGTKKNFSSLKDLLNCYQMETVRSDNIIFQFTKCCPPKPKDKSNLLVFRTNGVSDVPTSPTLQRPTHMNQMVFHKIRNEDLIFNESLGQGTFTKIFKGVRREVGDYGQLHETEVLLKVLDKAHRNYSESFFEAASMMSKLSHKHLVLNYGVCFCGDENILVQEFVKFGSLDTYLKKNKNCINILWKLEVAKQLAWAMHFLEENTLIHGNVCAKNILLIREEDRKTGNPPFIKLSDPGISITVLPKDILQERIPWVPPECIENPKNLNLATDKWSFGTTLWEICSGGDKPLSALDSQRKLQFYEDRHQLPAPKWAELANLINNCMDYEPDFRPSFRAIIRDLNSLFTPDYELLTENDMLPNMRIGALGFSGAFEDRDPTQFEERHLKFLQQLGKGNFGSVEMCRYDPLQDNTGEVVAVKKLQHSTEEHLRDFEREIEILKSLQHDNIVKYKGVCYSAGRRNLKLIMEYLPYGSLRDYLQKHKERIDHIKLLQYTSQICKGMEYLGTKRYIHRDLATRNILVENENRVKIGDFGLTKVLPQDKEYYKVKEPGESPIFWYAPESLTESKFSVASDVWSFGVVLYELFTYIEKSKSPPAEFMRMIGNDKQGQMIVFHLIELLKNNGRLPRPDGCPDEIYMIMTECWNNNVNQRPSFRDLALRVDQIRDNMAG

SMILES: Cc1cnc(Nc2ccc(OCCN3CCCC3)cc2)nc1Nc1cccc(S(=O)(=O)NC(C)(C)C)c1
- inhibition [1]: Active

SMILES: CC(C)(C)c1nc2c3ccc(F)cc3c3c(=O)[nH]ccc3c2[nH]1
- inhibition [1]: Active

SMILES: C1=C/COCc2cc(ccc2OCCN2CCCC2)Nc2nccc(n2)-c2cccc(c2)COC/1 [PACRITINIB]
- AUC(0-inf) [2]: 220 ng·h/mL
- Activity [3]: Non-Toxic
- FIC50 [4]: 0.16 µM
- Activity [5]: Non-Toxic
- IC50 [6]: 63 nM
- IC50 at 48 h [7]: 230 nM
- EC50 at 16 h ([8]; EPC cells derived from healthy volunteers): 224 nM
- Activity ([8]; epc, 16 h): Dose-Dependent Effect
- Activity [9]: Non-Toxic
- Activity [10]: 0.2%
- Activity [11]: 92%
- Activity [12]: Dose-Dependent Effect
- Activity [13]: 60%
- Activity [14]: 10.1%
- Activity [15]: Non-Toxic
- Activity [16]: Non-Toxic
- Activity [17]: Non-Toxic
- IC50 [18]: 63 nM
